According to ChEMBL document CHEMBL4480410, “Targeting the MKK7-JNK (Mitogen-Activated Protein Kinase Kinase 7-c-Jun N-Terminal Kinase) Pathway with Covalent Inhibitors” (J Med Chem, 2019):
Activity calls are given as the source filed them. The rule behind the calls is not given here.

Legend:
[1] = Inhibition of N-terminal His-tagged MKK7 beta1 S273D/T275D double mutant (unknown origin) expressed in insect cells using JNK1 K55M mutant as substrate by ADP-Glo assay; set-up: species or system Homo sapiens
How it was run: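 ADP-Glo luminescence run per supplier protocol. Kinase: MKK7 beta1 (aa 1-462, TEV-cleavable N-terminal His6 tag, S273D/T275D) expressed in Sf9 insect cells, used at 20 nM. Substrate: JNK1 K55M at 5 µM. Compound dispensed acoustically; read on plate reader.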

[2] = target: Tyrosine-protein kinase Blk (Homo sapiens) (UniProt P51451); assay: Inhibition of BLK (unknown origin) at 1 uM by proQinase-based assay relative to control
[3] = target: T1, Cytoplasmic tyrosine-protein kinase BMX (Homo sapiens) (UniProt P51813); assay: Inhibition of BMX (unknown origin) at 1 uM by proQinase-based assay relative to control
T1 sequence (whole entry): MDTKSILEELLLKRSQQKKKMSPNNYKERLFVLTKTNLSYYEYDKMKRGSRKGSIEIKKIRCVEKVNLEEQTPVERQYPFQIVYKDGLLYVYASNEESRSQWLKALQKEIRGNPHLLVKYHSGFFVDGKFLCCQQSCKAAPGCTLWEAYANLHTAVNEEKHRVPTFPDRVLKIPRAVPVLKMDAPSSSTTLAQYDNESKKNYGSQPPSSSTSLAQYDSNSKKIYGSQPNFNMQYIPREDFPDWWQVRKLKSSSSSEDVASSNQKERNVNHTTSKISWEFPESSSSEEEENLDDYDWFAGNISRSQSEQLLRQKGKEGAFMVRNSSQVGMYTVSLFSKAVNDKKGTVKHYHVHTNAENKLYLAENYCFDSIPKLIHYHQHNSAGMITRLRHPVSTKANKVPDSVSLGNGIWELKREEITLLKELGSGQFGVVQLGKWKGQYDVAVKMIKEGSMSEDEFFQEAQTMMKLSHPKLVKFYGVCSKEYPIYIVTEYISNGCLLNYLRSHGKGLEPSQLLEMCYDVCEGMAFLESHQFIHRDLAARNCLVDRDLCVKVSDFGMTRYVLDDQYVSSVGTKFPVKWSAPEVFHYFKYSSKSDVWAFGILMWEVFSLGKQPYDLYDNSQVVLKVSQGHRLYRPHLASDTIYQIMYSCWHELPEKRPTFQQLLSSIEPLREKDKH

[4] = target: Tyrosine-protein kinase BTK (Homo sapiens) (UniProt Q06187); assay: Inhibition of BTK (unknown origin) at 1 uM by proQinase-based assay relative to control
[5] = target: Serine/threonine-protein kinase mTOR (Homo sapiens) (UniProt P42345); assay: Inhibition of mTOR (unknown origin) at 1 uM by proQinase-based assay relative to control
[6] = target: T2, Dual specificity mitogen-activated protein kinase kinase 7 (Mus musculus) (UniProt Q8CE90); assay: Inhibition of MKK7 in mouse DRG cells assessed as reduction in JNK phosphorylation at 1 uM after 2 hrs by Western blot analysis; type: cell-based
T2 sequence (whole entry): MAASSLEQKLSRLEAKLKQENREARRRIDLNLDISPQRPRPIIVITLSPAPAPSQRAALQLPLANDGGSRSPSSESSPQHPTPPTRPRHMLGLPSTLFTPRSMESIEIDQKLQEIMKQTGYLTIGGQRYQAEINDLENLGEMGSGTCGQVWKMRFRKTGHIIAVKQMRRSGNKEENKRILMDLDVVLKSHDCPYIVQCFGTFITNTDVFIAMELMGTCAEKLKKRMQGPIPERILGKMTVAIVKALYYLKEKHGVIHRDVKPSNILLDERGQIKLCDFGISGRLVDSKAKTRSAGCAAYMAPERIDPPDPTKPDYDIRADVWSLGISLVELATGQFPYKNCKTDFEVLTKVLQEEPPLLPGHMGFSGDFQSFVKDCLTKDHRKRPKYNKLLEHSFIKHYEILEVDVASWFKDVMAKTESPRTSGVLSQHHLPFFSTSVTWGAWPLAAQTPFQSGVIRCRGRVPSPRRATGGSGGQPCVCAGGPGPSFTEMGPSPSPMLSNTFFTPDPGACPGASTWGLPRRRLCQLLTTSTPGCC
How it was run: (§1)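 Dissociated DRG neurons plated on laminin for 3 h, medium replaced, compound added for a further 2 h. Neurons lysed in RIPA buffer with phosphatase inhibitors. Western blots probed for phospho-cJun, cJun, phospho-JNK and JNK.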

[7] = target: T2, Dual specificity mitogen-activated protein kinase kinase 7 (Mus musculus); assay: Inhibition of MKK7 in mouse DRG cells assessed as reduction in cJUN phosphorylation at 1 uM after 2 hrs by Western blot analysis; type: cell-based; how it was run: as §1
[8] = Apparent permeability across apical to basolateral side in human Caco2 cells at 5 uM after 2 hrs by transwell membrane based assay; type: ADME, cell-based; settings: Caco-2
How it was run: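 10 mM DMSO stock diluted to 5 µM final in HBSS pH 7.4; 2 h at 37 °C, 5% CO2 on Caco-2 monolayers grown 21 days on transwell membranes.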

[9] = Apparent permeability across apical to basolateral side in MDCK2-MDR1 cells at 10 uM after 2 hrs by transwell membrane based assay; type: ADME, cell-based, Canis lupus familiaris; settings: dog, MDCK-MDR1
How it was run: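 Compound at 10 µM in HBSS added to apical or basolateral side of MDCKII-MDR1 monolayer, 2 h at 37 °C. Both sides quantified by LC-MS/MS; Papp A–B or B–A from receiver concentration and volume, time, membrane area and initial donor concentration.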

[10] = Stability in human plasma assessed as compound remaining at 5 uM after 1 hr by LC/MS analysis; type: ADME, cell-free; settings: read-out: Stability
How it was run: (§2)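 Compound at 5 µM incubated 1 h at 37 °C in human or mouse plasma; percentage remaining quantified by LC/MS.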

[11] = Stability in mouse plasma assessed as compound remaining at 5 uM after 1 hr by LC/MS analysis; type: ADME, cell-free; settings: read-out: Stability; how it was run: as §2
[12] = Protein binding in human plasma at 5 uM after 6 hrs by LC/MS analysis; type: ADME, cell-free; settings: read-out: PPB (converted)
How it was run: (§3)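 Equilibrium dialysis of plasma with compound at 5 µM, 6 h at 37 °C; final compound concentrations determined by LC/MS to give percent bound.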

[13] = Protein binding in mouse plasma at 5 uM after 6 hrs by LC/MS analysis; type: ADME, cell-free; settings: read-out: PPB (converted); how it was run: as §3
[14] = in vitro; settings: human, liver microsomes
[15] = in vitro; settings: mouse, liver microsomes

Chain of Tyrosine-protein kinase Blk (Homo sapiens) (P51451 2-505 limits assumed): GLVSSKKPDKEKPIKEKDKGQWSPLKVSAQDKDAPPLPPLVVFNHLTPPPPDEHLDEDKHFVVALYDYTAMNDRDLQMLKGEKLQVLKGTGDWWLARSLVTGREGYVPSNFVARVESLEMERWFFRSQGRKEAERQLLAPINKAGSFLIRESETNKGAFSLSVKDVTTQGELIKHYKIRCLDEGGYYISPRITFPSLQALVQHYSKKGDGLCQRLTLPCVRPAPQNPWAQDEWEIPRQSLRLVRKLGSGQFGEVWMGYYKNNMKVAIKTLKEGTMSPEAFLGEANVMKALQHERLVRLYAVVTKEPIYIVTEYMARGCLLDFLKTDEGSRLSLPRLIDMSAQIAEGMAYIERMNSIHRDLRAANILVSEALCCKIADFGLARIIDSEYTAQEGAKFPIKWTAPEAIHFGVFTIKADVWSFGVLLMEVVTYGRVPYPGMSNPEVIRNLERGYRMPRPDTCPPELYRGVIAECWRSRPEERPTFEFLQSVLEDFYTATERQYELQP
Chain of Tyrosine-protein kinase BTK (Homo sapiens) (Q06187 whole entry): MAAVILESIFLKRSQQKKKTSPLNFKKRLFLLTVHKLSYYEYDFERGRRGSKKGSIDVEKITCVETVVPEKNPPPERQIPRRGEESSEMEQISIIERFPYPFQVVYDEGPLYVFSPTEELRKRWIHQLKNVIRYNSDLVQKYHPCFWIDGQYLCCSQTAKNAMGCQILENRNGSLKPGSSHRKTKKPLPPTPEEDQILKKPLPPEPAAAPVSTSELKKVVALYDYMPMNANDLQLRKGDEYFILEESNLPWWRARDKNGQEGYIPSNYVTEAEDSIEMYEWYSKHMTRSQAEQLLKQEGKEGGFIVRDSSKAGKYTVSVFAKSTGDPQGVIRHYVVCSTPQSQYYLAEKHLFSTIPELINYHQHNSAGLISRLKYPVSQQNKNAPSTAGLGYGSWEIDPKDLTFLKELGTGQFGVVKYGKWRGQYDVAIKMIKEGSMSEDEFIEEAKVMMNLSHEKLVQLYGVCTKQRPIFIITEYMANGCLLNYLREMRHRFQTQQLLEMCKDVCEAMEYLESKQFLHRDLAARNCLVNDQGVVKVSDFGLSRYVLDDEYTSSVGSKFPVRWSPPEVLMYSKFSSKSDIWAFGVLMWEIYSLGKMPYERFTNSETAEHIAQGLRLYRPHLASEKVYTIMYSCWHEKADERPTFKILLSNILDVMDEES

C=CC(=O)N1CCC[C@@H](n2nc(-c3cn(-c4ccc(C(C)=O)cc4)nn3)c3c(N)ncnc32)C1
IC50 [1]: 10 nM
inhibition [2]: > 50%
inhibition [3]: > 50%
inhibition [4]: > 50%
inhibition [5]: > 50%
inhibition [6]: Active
inhibition [7]: Active
Papp A→B at 2 h, 5 µM [8]: 20 ×10⁻⁶ cm/s
Papp A→B at 2 h, 10 µM [9]: 9 ×10⁻⁶ cm/s
remaining at 1 h, 5 µM [10]: > 99%
remaining at 1 h, 5 µM [11]: 70.4%
fraction unbound at 6 h, 5 µM [12]: 0.04
fraction unbound at 6 h, 5 µM [13]: 0.073
microsomal CLint at 1 h, 3 µM [14]: 154 µL/min/mg
microsomal CLint at 1 h, 3 µM [15]: 124 µL/min/mg
